≈ marks a conversion by molar mass, not a printed value.
Assays:
Streptococcus agalactiae = test: Antibacterial activity against Streptococcus agalactiae clinical isolate by broth microdilution method; assay type: functional
Outline: (§1)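 MIC by CLSI broth microdilution in frozen microtiter trays holding serial dilutions of each agent, prepared from standard laboratory powders. E. faecalis ATCC 29212 and ATCC 51299, S. aureus ATCC 29213 and S. pneumoniae ATCC 49619 run in parallel as quality-control strains. Comparator susceptibility interpreted with CLSI breakpoints.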

[1] = test system: Staphylococcus haemolyticus; test: Antibacterial activity against methicillin-susceptible coagulase-negative Staphylococcus haemolyticus clinical isolate by broth microdilution method; assay type: functional
Outline: (§2)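 MICs by CLSI broth microdilution in frozen trays pre-loaded with serial dilutions of each agent. Quality-control strains run in parallel: E. faecalis ATCC 29212 and ATCC 51299, S. aureus ATCC 29213, S. pneumoniae ATCC 49619. Comparator susceptibility categories follow CLSI breakpoints. Methicillin resistance in staphylococci assigned from the oxacillin MIC.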

Mammaliicoccus sciuri [2] = test: Antibacterial activity against methicillin-susceptible coagulase-negative Staphylococcus sciuri clinical isolate by broth microdilution method; assay type: functional; outline: as §2
Streptococcus mitis = test: Antibacterial activity against Streptococcus mitis clinical isolate by broth microdilution method; assay type: functional; outline: as §1
[3] = Antibacterial activity against Streptococcus sp. Group C clinical isolate by broth microdilution method; assay type: functional; outline: as §1
[4] = test system: Streptococcus intermedius; test: Antibacterial activity against Streptococcus intermedius clinical isolate by broth microdilution method; assay type: functional; outline: as §1
Staphylococcus aureus [5] = test: Antibacterial activity against daptomycin-nonsusceptible Staphylococcus aureus isolate 1285404 by broth microdilution method
Mammaliicoccus sciuri [6] = test: Antibacterial activity against methicillin-resistant coagulase-negative Staphylococcus sciuri clinical isolate by broth microdilution method; assay type: functional; outline: as §2
Staphylococcus capitis [7] = test: Antibacterial activity against methicillin-resistant coagulase-negative Staphylococcus capitis clinical isolate by broth microdilution method; assay type: functional; outline: as §2
Streptococcus oralis = test: Antibacterial activity against Streptococcus oralis clinical isolate by broth microdilution method; assay type: functional; outline: as §1
Streptococcus sp. = test: Antibacterial activity against Streptococcus sp. Group F clinical isolate by broth microdilution method; assay type: functional
Outline: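 MIC by CLSI broth microdilution in frozen microtiter trays holding serial dilutions of each agent, prepared from standard laboratory powders. Comparator susceptibility interpreted with CLSI breakpoints.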

Staphylococcus aureus [8] = test: Antibacterial activity against daptomycin-nonsusceptible Staphylococcus aureus isolate 1171063 by broth microdilution method; assay type: functional; outline: as §2
Staphylococcus aureus [9] = test: Antibacterial activity against daptomycin-nonsusceptible Staphylococcus aureus isolate 1176127 by broth microdilution method; assay type: functional; outline: as §2
Staphylococcus warneri = test: Antibacterial activity against methicillin-resistant coagulase-negative Staphylococcus warneri clinical isolate by broth microdilution method; assay type: functional; outline: as §2
Staphylococcus aureus [10] = test: Antibacterial activity against daptomycin-nonsusceptible Staphylococcus aureus isolate 1171055 by broth microdilution method; assay type: functional; outline: as §2
Streptococcus equinus = test: Antibacterial activity against Streptococcus bovis clinical isolate by broth microdilution method; assay type: functional; outline: as §1
Staphylococcus [11] = test: Antibacterial activity against daptomycin-nonsusceptible coagulase-negative Staphylococcus isolate 1285835 by broth microdilution method; assay type: functional; outline: as §1
Staphylococcus hominis = test: Antibacterial activity against methicillin-susceptible coagulase-negative Staphylococcus hominis clinical isolate by broth microdilution method; assay type: functional; outline: as §2
Staphylococcus xylosus = test: Antibacterial activity against methicillin-susceptible coagulase-negative Staphylococcus xylosus clinical isolate by broth microdilution method; assay type: functional; outline: as §2
[12] = test system: Streptococcus constellatus; test: Antibacterial activity against Streptococcus constellatus clinical isolate by broth microdilution method; assay type: functional; outline: as §1
Staphylococcus [13] = test: Antibacterial activity against methicillin-susceptible coagulase-negative unspeciated Staphylococcus clinical isolate by broth microdilution method; assay type: functional; outline: as §2
[14] = test system: Staphylococcus haemolyticus; test: Antibacterial activity against methicillin-resistant coagulase-negative Staphylococcus haemolyticus clinical isolate by broth microdilution method; assay type: functional; outline: as §2
Enterococcus faecium = test: Antibacterial activity against vancomycin- and teichoplanin-nonsusceptible Enterococcus faecium clinical isolate by broth microdilution method; assay type: functional; outline: as §2
Staphylococcus capitis [15] = test: Antibacterial activity against methicillin-susceptible coagulase-negative Staphylococcus capitis clinical isolate by broth microdilution method; assay type: functional; outline: as §2
Staphylococcus aureus [16] = test: Antibacterial activity against methicillin-resistant Staphylococcus aureus clinical isolate by broth microdilution method; assay type: functional; outline: as §2

`CCCCCCCCCC(=O)N[C@@H](Cc1c[nH]c2ccccc12)C(=O)N[C@H](CC(N)=O)C(=O)N[C@@H](CC(=O)O)C(=O)N[C@@H]1C(=O)NCC(=O)N[C@@H](CCCN)C(=O)N[C@@H](CC(=O)O)C(=O)N[C@H](C)C(=O)N[C@@H](CC(=O)O)C(=O)NCC(=O)N[C@H](CO)C(=O)N[C@@H]([C@H](C)CC(=O)O)C(=O)N[C@@H](CC(=O)c2ccccc2N)C(=O)O[C@@H]1C` showed an MIC50 (Streptococcus agalactiae) of 0.25 µg/mL (≈ 0.154 µM), an MIC90 (Streptococcus agalactiae) of 0.25 µg/mL (≈ 0.154 µM) and an MIC50 [1] of 0.5 µg/mL (≈ 0.309 µM). The MIC90 [1] was 1 µg/mL (≈ 0.617 µM), the MIC50 (Mammaliicoccus sciuri [2]) was 0.5 µg/mL (≈ 0.309 µM) and the MIC90 (Mammaliicoccus sciuri [2]) was 1 µg/mL (≈ 0.617 µM). It also gave an MIC50 (Streptococcus mitis) of 0.25 µg/mL (≈ 0.154 µM), an MIC90 (Streptococcus mitis) of 1 µg/mL (≈ 0.617 µM) and an MIC50 [3] of 0.06 µg/mL (≈ 0.037 µM). The MIC90 [3] was 0.25 µg/mL (≈ 0.154 µM), the MIC50 [4] was 0.25 µg/mL (≈ 0.154 µM) and the MIC90 [4] was 1 µg/mL (≈ 0.617 µM). The MIC (Staphylococcus aureus [5]) was greater than 1 µg/mL, the MIC50 (Mammaliicoccus sciuri [6]) was 0.5 µg/mL (≈ 0.309 µM) and the MIC90 (Mammaliicoccus sciuri [6]) was 1 µg/mL (≈ 0.617 µM). For the same compound, the MIC50 (Staphylococcus capitis [7]) was 0.5 µg/mL (≈ 0.309 µM), the MIC90 (Staphylococcus capitis [7]) was 1 µg/mL (≈ 0.617 µM) and the MIC50 (Streptococcus oralis) was 0.25 µg/mL (≈ 0.154 µM). The MIC90 (Streptococcus oralis) was 1 µg/mL (≈ 0.617 µM), the MIC50 (Streptococcus sp.) was 0.06 µg/mL (≈ 0.037 µM) and the MIC90 (Streptococcus sp.) was 0.25 µg/mL (≈ 0.154 µM). The MIC (Staphylococcus aureus [8]) was greater than 1 µg/mL, the MIC (Staphylococcus aureus [9]) was greater than 1 µg/mL and the MIC50 (Staphylococcus warneri) was 0.5 µg/mL (≈ 0.309 µM). The MIC90 (Staphylococcus warneri) was 1 µg/mL (≈ 0.617 µM), the MIC (Staphylococcus aureus [10]) was greater than 1 µg/mL and the MIC50 (Streptococcus equinus) was 0.25 µg/mL (≈ 0.154 µM). The MIC90 (Streptococcus equinus) was 1 µg/mL (≈ 0.617 µM), the MIC (Staphylococcus [11]) was greater than 1 µg/mL and the MIC50 (Staphylococcus hominis) was 0.5 µg/mL (≈ 0.309 µM). For the same compound, the MIC90 (Staphylococcus hominis) was 1 µg/mL (≈ 0.617 µM), the MIC50 (Staphylococcus xylosus) was 0.5 µg/mL (≈ 0.309 µM) and the MIC90 (Staphylococcus xylosus) was 1 µg/mL (≈ 0.617 µM). The MIC50 [12] was 0.25 µg/mL (≈ 0.154 µM), the MIC90 [12] was 1 µg/mL (≈ 0.617 µM) and the MIC50 (Staphylococcus [13]) was 0.5 µg/mL (≈ 0.309 µM). For the same compound, the MIC90 (Staphylococcus [13]) was 1 µg/mL (≈ 0.617 µM), the MIC50 [14] was 0.5 µg/mL (≈ 0.309 µM) and the MIC90 [14] was 1 µg/mL (≈ 0.617 µM). The MIC50 (Enterococcus faecium) was 2 µg/mL (≈ 1.23 µM), the MIC90 (Enterococcus faecium) was 4 µg/mL (≈ 2.47 µM) and the MIC50 (Staphylococcus capitis [15]) was 0.5 µg/mL (≈ 0.309 µM). It also gave an MIC90 (Staphylococcus capitis [15]) of 1 µg/mL (≈ 0.617 µM), an MIC50 (Staphylococcus aureus [16]) of 0.5 µg/mL (≈ 0.309 µM) and an MIC90 (Staphylococcus aureus [16]) of 0.5 µg/mL (≈ 0.309 µM).
